Experimental data published in ChEMBL document CHEMBL1146618, “Discovery of 2-amino-heteroaryl-benzothiazole-6-anilides as potent p56(lck) inhibitors” (Bioorg Med Chem Lett, 2003).

Tests used:
[1] = biological target: T1, Tyrosine-protein kinase Lck (Homo sapiens, UniProt P06239); experiment: Inhibition of human p56 Lck tyrosine kinase
[2] = biological target: Tyrosine-protein kinase Fyn (Homo sapiens, UniProt P06241); experiment: Inhibition of Fyn protein kinase
Outline: (§1)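 Continuous coupled assay (pyruvate kinase/lactate dehydrogenase with PEP and NADH), run under the same conditions as the GST-Lck assay. Inhibitor was added in DMSO and the reaction started with ATP. Fluorescence was followed and rates were fitted by nonlinear least squares to derive Ki.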

[3] = biological target: Proto-oncogene tyrosine-protein kinase Src (Homo sapiens, UniProt P12931); experiment: Inhibition of Src protein tyrosine kinase; outline: as §1
Sequence of Proto-oncogene tyrosine-protein kinase Src (P12931 2-536 limits assumed): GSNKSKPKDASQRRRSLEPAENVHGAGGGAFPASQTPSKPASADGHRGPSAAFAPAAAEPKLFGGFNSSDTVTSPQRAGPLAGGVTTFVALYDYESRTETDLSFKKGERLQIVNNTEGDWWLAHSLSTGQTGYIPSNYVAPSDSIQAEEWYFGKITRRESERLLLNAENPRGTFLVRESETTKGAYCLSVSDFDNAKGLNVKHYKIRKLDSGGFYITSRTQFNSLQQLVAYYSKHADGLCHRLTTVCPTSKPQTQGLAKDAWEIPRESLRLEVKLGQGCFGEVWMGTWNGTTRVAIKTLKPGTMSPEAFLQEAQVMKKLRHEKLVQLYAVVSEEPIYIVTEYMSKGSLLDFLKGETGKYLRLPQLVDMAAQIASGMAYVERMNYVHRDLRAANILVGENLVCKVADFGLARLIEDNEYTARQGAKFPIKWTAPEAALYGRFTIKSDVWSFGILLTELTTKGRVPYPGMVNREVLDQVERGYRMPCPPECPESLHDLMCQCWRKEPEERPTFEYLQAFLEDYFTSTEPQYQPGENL

[4] = Inhibition of anti-CD3, anti-CD28 induced PBL T-cell proliferation; format: functional; settings: Homo sapiens
[5] = biological target: T1, Tyrosine-protein kinase Lck; experiment: Inhibition of p56 Lck tyrosine kinase

Sequence of Tyrosine-protein kinase Fyn (P06241 whole entry): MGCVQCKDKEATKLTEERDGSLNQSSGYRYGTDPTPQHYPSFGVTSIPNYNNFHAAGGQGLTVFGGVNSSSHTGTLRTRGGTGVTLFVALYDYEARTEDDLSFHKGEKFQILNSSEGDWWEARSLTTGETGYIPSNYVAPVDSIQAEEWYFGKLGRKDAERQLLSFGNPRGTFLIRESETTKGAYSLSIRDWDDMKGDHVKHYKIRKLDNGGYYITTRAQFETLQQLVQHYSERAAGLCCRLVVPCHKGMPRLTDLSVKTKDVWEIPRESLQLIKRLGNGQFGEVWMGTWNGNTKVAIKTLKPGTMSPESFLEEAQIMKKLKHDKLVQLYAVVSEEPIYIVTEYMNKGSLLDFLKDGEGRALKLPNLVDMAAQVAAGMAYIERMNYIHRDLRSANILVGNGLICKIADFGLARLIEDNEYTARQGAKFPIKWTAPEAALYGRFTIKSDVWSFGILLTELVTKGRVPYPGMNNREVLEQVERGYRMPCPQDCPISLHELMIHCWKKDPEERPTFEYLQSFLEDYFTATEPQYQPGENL
T1 sequence (P06239 whole entry): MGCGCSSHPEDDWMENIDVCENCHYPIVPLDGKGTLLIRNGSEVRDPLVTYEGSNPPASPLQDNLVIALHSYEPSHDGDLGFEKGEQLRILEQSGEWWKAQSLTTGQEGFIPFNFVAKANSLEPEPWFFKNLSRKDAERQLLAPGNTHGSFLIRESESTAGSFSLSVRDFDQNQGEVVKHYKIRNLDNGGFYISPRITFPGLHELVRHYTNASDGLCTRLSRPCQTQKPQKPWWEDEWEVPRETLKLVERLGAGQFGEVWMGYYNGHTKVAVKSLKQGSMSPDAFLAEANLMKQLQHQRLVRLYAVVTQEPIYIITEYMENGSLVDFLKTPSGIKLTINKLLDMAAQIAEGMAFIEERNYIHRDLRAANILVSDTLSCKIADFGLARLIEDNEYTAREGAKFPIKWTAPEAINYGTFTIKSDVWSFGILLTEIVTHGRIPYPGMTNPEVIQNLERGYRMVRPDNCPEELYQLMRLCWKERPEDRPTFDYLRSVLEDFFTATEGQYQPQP

Row | SMILES | IC50 [1] [nM] | also measured
1 | Cc1cccc(Cl)c1NC(=O)c1ccc2nc(Nc3ccccn3)sc2c1 | 84 | 
2 | Cc1cc(Nc2nc3ccc(C(=O)Nc4c(C)cccc4Cl)cc3s2)nc(C)n1 | 20 | 
3 | Cc1cc(C)c(NC(=O)c2ccc3nc(Nc4cccnc4)sc3c2)c(C)c1 | > 3100 | 
4 | Cc1cc(C)c(NC(=O)c2ccc3nc(Nc4nccs4)sc3c2)c(C)c1 | > 3100 | 
5 | Cc1cccc(Cl)c1NC(=O)c1ccc2nc(Nc3cc(Cl)ncn3)sc2c1 | 20 | 
6 | CNCc1cc(Nc2nc3ccc(C(=O)Nc4c(C)cccc4Cl)cc3s2)nc(C)n1 | 7 | 
7 | Cc1cccc(Cl)c1NC(=O)c1ccc2nc(Nc3cnccn3)sc2c1 | 15 | 
8 | CCc1cc(Nc2nc3ccc(C(=O)Nc4c(C)cccc4Cl)cc3s2)ncn1 | 5 | 
9 | Cc1cccc(Cl)c1NC(=O)c1ccc2nc(Nc3cccc(NCC(C)(C)N)n3)sc2c1 | 6 | 
10 | Cc1cc(C)c(NC(=O)c2ccc3nc(Nc4ccccn4)sc3c2)c(C)c1 | 138 | 
11 | Cc1ccc(Nc2nc3ccc(C(=O)Nc4c(C)cc(C)cc4C)cc3s2)nc1 | 72 | 
12 | Cc1cc(C)c(NC(=O)c2ccc3nc(Nc4nccnn4)sc3c2)c(C)c1 | 1890 | 
13 | Cc1cccc(Cl)c1NC(=O)c1ccc2nc(Nc3cc(CN(C)C)ccn3)sc2c1 | 9 | 
14 | Cc1cc(C)c(NC(=O)c2ccc3nc(NCC4CC4)sc3c2)c(C)c1 | > 3100 | 
15 | Cc1cccc(Nc2nc3ccc(C(=O)Nc4c(C)cccc4Cl)cc3s2)n1 | 9 | 
16 | Cc1cccc(Cl)c1NC(=O)c1ccc2nc(NN3C=CC=CN3)sc2c1 | 41 | 
17 | Cc1cc(C)c(NC(=O)c2ccc3nc(Nc4ccccc4)sc3c2)c(C)c1 | 1740 | 
18 | Cc1cc(C)c(NC(=O)c2ccc3nc(Nc4ncccc4C)sc3c2)c(C)c1 | > 3100 | 
19 | Cc1cc(Nc2nc3ccc(C(=O)Nc4c(C)cccc4Cl)cc3s2)nc(NCC(C)(C)O)n1 | 6 | 
20 | Cc1cc(Nc2nc3ccc(C(=O)Nc4c(C)cccc4Cl)cc3s2)nc(NCCO)n1 | 2 | Ki [2]: 4 nM; Ki [3]: 10 nM; IC50 [4]: 329 nM; IC50 [5]: 1.1 nM
21 | Cc1cc(C)c(NC(=O)c2ccc3nc(Nc4cnccn4)sc3c2)c(C)c1 | 235 | 

Row | SMILES | IC50 [1] [nM] | also measured
22 | Cc1cc(Nc2nc3ccc(C(=O)Nc4c(C)cccc4Cl)cc3s2)nc(NCC2CCCO2)n1 (stereo not given) | 1 | Ki [2]: 1.1 nM; Ki [3]: 3.2 nM; IC50 [4]: 262 nM; Ki [5]: 0.54 nM
23 | Cc1cc(C)nc(Nc2nc3ccc(C(=O)Nc4c(C)cccc4Cl)cc3s2)c1 | 8 | 
24 | Cc1cc(C)c(NC(=O)c2ccc3nc(Nc4ccncc4)sc3c2)c(C)c1 | > 3100 | 
25 | Cc1cc(Nc2nc3ccc(C(=O)Nc4c(C)cccc4Cl)cc3s2)nc(CN2CCOCC2)n1 | 10 | 
26 | Cc1cc(C)c(NC(=O)c2ccc3nc(Nc4cccc(C)n4)sc3c2)c(C)c1 | 180 | 
27 | CCc1ccnc(Nc2nc3ccc(C(=O)Nc4c(C)cccc4Cl)cc3s2)c1 | 5 | 
28 | CNN1CCN(Cc2ccnc(Nc3nc4ccc(C(=O)Nc5c(C)cccc5Cl)cc4s3)c2)CC1 | 1 | 
29 | Cc1cccc(Cl)c1NC(=O)c1ccc2nc(Nc3ccnc(Cl)n3)sc2c1 | 31 | 
30 | Cc1cnc(Nc2nc3ccc(C(=O)Nc4c(C)cc(C)cc4C)cc3s2)c(C)c1 | 17 | 
31 | Cc1cc(Nc2nc3ccc(C(=O)Nc4c(C)cccc4Cl)cc3s2)ncn1 | 21 | 
32 | Cc1cccc(Cl)c1NC(=O)c1ccc2nc(Nc3ncc[nH]3)sc2c1 | > 3100 | 
33 | Cc1ccnc(Nc2nc3ccc(C(=O)Nc4c(C)cccc4Cl)cc3s2)c1 | 20 | 
34 | Cc1cccc(Cl)c1NC(=O)c1ccc2nc(Nc3ccncn3)sc2c1 | 27 | 
35 | Cc1cc(C)c(NC(=O)c2ccc3nc(Nc4ccncn4)sc3c2)c(C)c1 | 403 | 
36 | CCc1cc(Nc2nc3ccc(C(=O)Nc4c(C)cc(C)cc4C)cc3s2)ncn1 | 77 | 
37 | Cc1nc(CN2CCOCC2)cc(Nc2nc3ccc(C(=O)Nc4c(C)cccc4Cl)cc3s2)n1 | 6 | 
38 | Cc1cccc(Cl)c1NC(=O)c1ccc2nc(Nc3cccc(NCCO)n3)sc2c1 | 0.5 | Ki [2]: 2.4 nM; Ki [3]: 13 nM; IC50 [4]: 475 nM; Ki [5]: 0.9 nM
39 | Cc1cccc(Cl)c1NC(=O)c1ccc2nc(Nc3ccccc3)sc2c1 | 327 | 
40 | Cc1cccc(Cl)c1NC(=O)c1ccc2nc(Nc3cc(N)ccn3)sc2c1 | 403 | 
41 | Cc1cccc(Cl)c1NC(=O)c1ccc2nc(Nc3cc(N)ncn3)sc2c1 | 8 | 
42 | Cc1cccc(Cl)c1NC(=O)c1ccc2nc(Nc3cccc(CN4CCOCC4)n3)sc2c1 | 13 | 

Row | SMILES | IC50 [1] [nM] | also measured
43 | Cc1ccc(Nc2nc3ccc(C(=O)Nc4c(C)cccc4Cl)cc3s2)nc1 | 35 | 
44 | Cc1cccc(Cl)c1NC(=O)c1ccc2nc(NC(=O)NC(C)(C)C)sc2c1 |  | Ki [2]: 100 nM; Ki [3]: 333 nM; IC50 [4]: 1100 nM; Ki [5]: 5.5 nM
45 | CC(=O)NCCNc1cc(Nc2nc3ccc(C(=O)Nc4c(C)cccc4Cl)cc3s2)ncn1 | 6 | 
46 | Cc1cccc(Cl)c1NC(=O)c1ccc2nc(Nc3cc(CN4CCOCC4)ccn3)sc2c1 | 1 | 
47 | Cc1cccc(Cl)c1NC(=O)c1ccc2nc(Nc3cccc(CN(C)C)n3)sc2c1 | 10 | 
48 | Cc1cc(C)c(NC(=O)c2ccc3nc(Nc4cnc[nH]4)sc3c2)c(C)c1 | > 3100 | 
49 | Cc1cccc(Cl)c1NC(=O)c1ccc2nc(Nc3ccnc(NCCO)n3)sc2c1 | 3 | 
50 | COc1cc(Nc2nc3ccc(C(=O)Nc4c(C)cccc4Cl)cc3s2)ncn1 | 13 | 
51 | Cc1ccnc(Nc2nc3ccc(C(=O)Nc4c(C)cc(C)cc4C)cc3s2)c1 | 32 | 
52 | Cc1cc(C)c(NC(=O)c2ccc3nc(Nc4nc[nH]n4)sc3c2)c(C)c1 | > 3100 | 
53 | Cc1cc(C)c(NC(=O)c2ccc3nc(Nc4ncc[nH]4)sc3c2)c(C)c1 | > 3100 | 
54 | Cc1cccc(Cl)c1NC(=O)c1ccc2nc(Nc3cc(NCCO)ncn3)sc2c1 | 8 | 
55 | Cc1cccc(Cl)c1NC(=O)c1ccc2nc(Nc3ccn[nH]3)sc2c1 | 1590 | 
56 | Cc1cc(C)c(NC(=O)c2ccc3nc(Nc4cc(C)nc(C)n4)sc3c2)c(C)c1 | 53 | 
57 | Cc1cccc(Cl)c1NC(=O)c1ccc2nc(Nc3cccc(N)n3)sc2c1 | 2 | 
58 | Cc1cc(C)c(NC(=O)c2ccc3nc(Nc4ncccn4)sc3c2)c(C)c1 | > 3100 | 
59 | CNc1cc(Nc2nc3ccc(C(=O)Nc4c(C)cccc4Cl)cc3s2)ncn1 | 2 | Ki [2]: 8.8 nM; Ki [3]: 17 nM; IC50 [4]: 690 nM; Ki [5]: 6.6 nM
60 | CC(=O)NCCNc1cccc(Nc2nc3ccc(C(=O)Nc4c(C)cccc4Cl)cc3s2)n1 | 2 | 
61 | CNc1nccc(Nc2nc3ccc(C(=O)Nc4c(C)cccc4Cl)cc3s2)n1 | 20 | 
